These results are taken from ChEMBL document CHEMBL4706642, “Discovery of a Potent Dual Inhibitor of Acetylcholinesterase and Butyrylcholinesterase with Antioxidant Activity that Alleviates Alzheimer-like Pathology in Old APP/PS1 Mice” (J Med Chem, 2021).

A short description of data set [1]: Selectivity index, ratio of IC50 for human serum BChE using butyrylthiocholineiodide as substrate to IC50 for recombinant human AChE using acetylthiocholine iodide as substrate. In short, it runs like this: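 Ellman spectrophotometric assay in 0.1 M phosphate buffer, pH 8.0, with 340 μM DTNB. Enzyme was 0.02 U/mL human recombinant AChE or human serum BChE. […] Then 550 μM ATCh or BTCh was added, and A412 was followed for 210 s. Non-enzymatic hydrolysis was corrected. IC50 came from a % inhibition vs log[I] regression. Selectivity = IC50 hBChE/IC50 hAChE. Mean ± SEM of ≥2 experiments, each in duplicate/triplicate.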

A short description of data set [2]: Antioxidant activity assessed as DPPH radical scavenging activity incubated for 30 mins under dark condition by UV-Vis spectrophotometric analysis. The format is functional. (DPPH is a stable violet radical that fades when it is reduced.)
A short description of data set [3]: Drug distribution in wild type C57BL6 mouse kidney at 2 mg/kg, ip thrice a week for 2 weeks observed after 4 hrs post last dose by HPLC/MS/MS analysis. The format is ADME, organism-based. The following applies: in vivo, 336 h.
Data set [4] is described as follows: Drug distribution in wild type C57BL6 mouse liver at 2 mg/kg, ip thrice a week for 2 weeks observed after 4 hrs post last dose by HPLC/MS/MS analysis. Type of data set: ADME, organism-based. Particulars: in vivo, 336 h.
Data set [5] in a line: Drug distribution in wild type C57BL6 mouse brain at 2 mg/kg, ip thrice a week for 2 weeks observed after 4 hrs post last dose by HPLC/MS/MS analysis. The following applies: in vivo, 336 h. Type of data set: ADME, organism-based.
Data set [6] concerns Mus musculus. Briefly: Cognitive enhancing effect in 6 months young APP/PS1 double mutant-transgenic mouse model assessed as increase in preference index for object at 2 mg/kg, ip administered thrice a week for 4 weeks by novel object localization test. Type of data set: functional, organism-based. In short, it runs like this:
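Male APP/PS1 mice received 2 mg/kg i.p. in saline (or vehicle), three times per week for 4 weeks. Preference index = time exploring the relocated or novel object divided by total time exploring both objects. Mean ± SEM, n = 7 per group; one-way ANOVA with Bonferroni post hoc.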

The test system of data set [7] is Mus musculus. In words: Memory enhancement effect in 6 months young APP/PS1 double mutant-transgenic mouse model at 2 mg/kg, ip administered thrice a week for 4 weeks by memory flexibility text. The format is functional, organism-based. The procedure, abridged:
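Memory flexibility test in male APP/PS1 mice treated i.p. with 2 mg/kg in saline (or vehicle), three times weekly for 4 weeks. The number of trials to reach criterion was counted on each testing day over 4 days. Mean ± SEM, n = 7 per group; one-way ANOVA with Bonferroni post hoc.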

Data set [8] deals with Mus musculus. Briefly: Antialzheimer activity in 6 months young APP/PS1 double mutant-transgenic mouse model assessed as amyloid beta42 levels in hippocampus at 2 mg/kg, ip administered thrice a week for 4 weeks by ELISA. Type of data set: functional, organism-based. In short, it runs like this:
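Male APP/PS1 mice received 2 mg/kg i.p. in saline (or vehicle), three times weekly for 4 weeks. After the behavioral tests, hippocampus was collected and Aβ40 and Aβ42 were measured with a specific ELISA kit. Mean ± SEM, n = 7 mice per group; one-way ANOVA with Bonferroni post hoc.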
A general note: An ELISA detects its analyte on a solid surface through an enzyme-linked reagent.

Data set [9] relates to Mus musculus. In words: Antialzheimer activity in 6 months young APP/PS1 double mutant-transgenic mouse model assessed as time interval between two EPSPs in CA3 region of hippocampus at 2 mg/kg, ip administered thrice a week for 4 weeks at 10 ms stimulus interval by fluorescence microscopy based electrophysiology method (reference value: 3.18 +/- 0.8 ms). The format is functional. The procedure, abridged: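 Paired-pulse facilitation in hippocampal slices from male APP/PS1 mice dosed i.p. with 2 mg/kg in saline (or vehicle), three times per week for 4 weeks. Two EPSPs were evoked at intervals of 10–200 ms, and the index is the R2/R1 fEPSP slope ratio. Mean ± SEM of 9 slices from 3 mice per group; two-way ANOVA with Bonferroni post hoc.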

Data set [10] deals with Mus musculus. In words: Antialzheimer activity in 6 months young APP/PS1 double mutant-transgenic mouse model assessed as postsynaptic potential in CA3 region of hippocampus at 2 mg/kg, ip administered thrice a week for 4 weeks followed by stimulation with 1 to 10 uA EPSP by fluorescence microscopy based electrophysiology method (reference value: 0.269 +/- 0.072 mV/ms). Type of data set: functional. In short, it runs like this: (§1)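 Hippocampal slices from male APP/PS1 mice given 2 mg/kg i.p. in saline (or saline alone), three times per week for 4 weeks. Input–output curves were built from evoked fEPSP slopes and fiber volley amplitudes, with values taken at the maximum current intensity. Mean ± SEM of 9 slices from 3 mice per group; two-way ANOVA with Bonferroni post hoc.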

For data set [11], the system named is Mus musculus. In words: Antialzheimer activity in 6 months young APP/PS1 double mutant-transgenic mouse model assessed as theta burst induced-long term potentiation in CA3 region of hippocampus at 2 mg/kg, ip administered thrice a week for 4 weeks by fluorescence microscopy based electrophysiology method (reference value: 134.1 +/- 13.1 %). Type of data set: functional.

Data set [12] deals with Mus musculus. Briefly: Antialzheimer activity in 6 months young APP/PS1 double mutant-transgenic mouse model assessed as fiber volley amplitude in CA3 region of hippocampus at 2 mg/kg, ip administered thrice a week for 4 weeks followed by stimulation with 1 to 10 uA EPSP by fluorescence microscopy based electrophysiology method (reference value: 0.719 +/- 0.175 mV/ms). The format is functional. In short, it runs like this: as §1

For data set [13], the system named is Mus musculus. Briefly: Antialzheimer activity in 11 months old APP/PS1 double mutant-transgenic mouse model assessed as fiber volley amplitude in CA3 region of hippocampus at 2 mg/kg, ip administered thrice a week for 4 weeks followed by stimulation with 1 to 10 uA EPSP by fluorescence microscopy based electrophysiology method (reference value: 0.826 +/- 0.169 mV/ms). Type of data set: functional. The procedure, abridged: as §1

In data set [14] the test system is Mus musculus. In words: Neuroprotective activity in 6 months young APP/PS1 double mutant-transgenic mouse model assessed as decrease in 4-hydroxy-2-nonenal levels in hippocampus at 2 mg/kg, ip administered thrice a week for 4 weeks by Hoechst staining based immunofluorescence analysis. Type of data set: functional, organism-based. The procedure, abridged: (§2)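 Hippocampal 4-hydroxy-2-nonenal was assessed by immunofluorescence with Hoechst counterstain in male APP/PS1 mice given 2 mg/kg i.p. in saline (or vehicle), three times weekly for 4 weeks. Mean ± SEM, n = 4 mice per group; one-way ANOVA with Bonferroni post hoc.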

The subject of data set [15] is Mus musculus. Briefly: Neuroprotective activity in 11 months old APP/PS1 double mutant-transgenic mouse model assessed as decrease in 4-hydroxy-2-nonenal levels in hippocampus at 2 mg/kg, ip administered thrice a week for 4 weeks by Hoechst staining based immunofluorescence analysis. Type of data set: functional, organism-based. In short, it runs like this: as §2

The subject of data set [16] is Mus musculus. Briefly: Antiinflammatory activity in 6 months young APP/PS1 double mutant-transgenic mouse model assessed as reduction in GFAP level in hippocampus at 2 mg/kg, ip administered thrice a week for 4 weeks by Hoechst staining based immunofluorescence analysis. The format is functional, organism-based. In short, it runs like this: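 Hippocampal GFAP immunofluorescence with Hoechst nuclear counterstain in male APP/PS1 mice after 2 mg/kg i.p. in saline (or vehicle), three times per week for 4 weeks. Mean ± SEM, n = 4 mice per group; one-way ANOVA with Bonferroni post hoc.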

The subject of data set [17] is Mus musculus. Briefly: Cognitive enhancing effect in 6 months young APP/PS1 double mutant-transgenic mouse model assessed as effect on number of times animal crossing central area in transparent cage at 2 mg/kg, ip administered thrice a week for 4 weeks by LOF test. Type of data set: functional, organism-based. In short, it runs like this:
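Open-field locomotor test in male APP/PS1 mice after 2 mg/kg i.p. in saline (or vehicle), three times per week for 4 weeks. Read-outs were time spent moving and number of crossings of the central area of a transparent cage. Mean ± SEM, n = 7 per group; one-way ANOVA with Bonferroni post hoc.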

Structures are written as SMILES. The source made the active and inactive calls.

As to `COc1cc(CNC(=O)CCCCCCNc2c3c(nc4cc(Cl)ccc24)CC2C=C(C)CC3C2)ccc1O` (centres undefined), in [1], the Ratio IC50 was 39.7. Moreover, in data set [2], the IC50 – broadly, the concentration that inhibits the measured activity by half – is 55.4 µM. For the same molecule, the Drug uptake entry in [3], in data set [4] and in [5] was “Active” throughout. In addition, the outcome with Mus musculus [6], in the data set with Mus musculus [7], in the data set with Mus musculus [8], in the data set on Mus musculus [14] and in the data set with Mus musculus [17] was inactive. In the data set on Mus musculus [9], the Time is 3.44 ms. The Activity with Mus musculus [10] was 0.262 mV/ms; in the data set on Mus musculus [11] it was 275.6%; in the data set on Mus musculus [12] it was 0.399 mV/ms; in the data set with Mus musculus [13] it was 0.808 mV. For the same molecule, the outcome in the data set on Mus musculus [15] and with Mus musculus [16] was Active.

As to `COc1cc(CNC(=O)Cc2cn(CCCCC3=CC4Cc5nc6cc(Cl)ccc6c(N)c5C(C3)C4)nn2)ccc1O` (centres undefined), the Ratio IC50 in data set [1] was 6.9. Also, the IC50 in data set [2] was 92 µM. Further, the Drug uptake entry in [3], in [4] and in [5] was “Active” throughout. For the same molecule, the outcome in the data set on Mus musculus [6], in the data set with Mus musculus [7], in the data set with Mus musculus [8], in the data set on Mus musculus [14], in the data set with Mus musculus [16] and with Mus musculus [17] was inactive. In the data set with Mus musculus [9], the Time came out at 1.93 ms. Moreover, the Activity with Mus musculus [10] is 0.296 mV/ms; in the data set with Mus musculus [11], 397.3%; in the data set with Mus musculus [12], 0.738 mV/ms; in the data set on Mus musculus [13], 1.039 mV. In the data set with Mus musculus [15], the outcome was Active.
